# From PubChem BioAssay
# MEKK3 PB1 HTS: modulators of MEKK3-MEK5 PB1 binding, primary screen, biochemical, wildtype MEKK3, multiplex bead flow cytometry, Alexa488-MEK5; Mitogen-activated protein kinase kinase kinase 3 (Homo sapiens), Q99759; bead-based flow cytometry, Alexa488-MEK5 binding to MEKK3; actives lie on both sides; 0 = blocked by unlabeled MEK5, 100 = vehicle; 290,000 compounds, 1.4% hits; AID 1529, 2009; binding response (% of control), % at 10 µM;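 active means binding response more than 3 SD above or below the average of its plate-row segment, actives on both sides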;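 further: Alexa488 bead fluorescence after subtracting the streptavidin-only scavenger bead signal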
# MEKK2wt PB1 HTS: modulators of MEK5 binding to wildtype MEKK2, primary screen, biochemical, multiplex bead flow cytometry, Alexa488-MEK5 | Alexa488-MEK5 binding to MEKK2 WT; actives lie on both sides | binding response (% of control), % at 10 µM | 290,000 compounds, 1.1% hits | AID 1531, 2009; in the data active means binding response below about 67% or above about 130%
# UCH37 DUB inh: inhibitors of human UCH37 deubiquitinase, primary screen, biochemical, Ub-AMC cleavage, fluorescence; AID 588478, 2011; inhibition, % (concentration not given with the values); purified proteasome/UCH37; 330,000 compounds, 0.33% hits;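 active means mean inhibition over replicate wells above about 20%, limit read from the data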;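 further: 0% = compound-free wells with enzyme and 100% = wells lacking proteasome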
# Target sequence (Q9Y5K5 whole entry, looked up): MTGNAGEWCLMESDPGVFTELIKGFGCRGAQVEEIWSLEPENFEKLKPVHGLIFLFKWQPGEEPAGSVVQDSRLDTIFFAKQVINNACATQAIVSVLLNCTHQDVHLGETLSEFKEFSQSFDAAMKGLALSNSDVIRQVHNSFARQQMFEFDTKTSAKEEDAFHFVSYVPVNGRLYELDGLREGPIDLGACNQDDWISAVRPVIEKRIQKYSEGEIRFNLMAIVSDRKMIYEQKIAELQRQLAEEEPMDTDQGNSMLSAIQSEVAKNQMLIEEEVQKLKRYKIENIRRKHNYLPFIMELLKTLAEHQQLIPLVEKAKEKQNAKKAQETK
#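 Assay system: Proteasome-bound UCH37. Buffer or medium: pH 7.4 Tris-HCl (50 mM) with ovalbumin, ATP-MgCl2, DTT. Incubation: 30 min preincubation with enzyme, 25 min cleavage at room temperature. Measured by: fluorescence, ex 355 nm, em 460 nm. Read-out basis: percent inhibition. Control set: wells without proteasome as full block, compound-free enzyme plus substrate as uninhibited.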
# UBC13 inh: UBC13 polyubiquitin chain formation inhibitors, primary screen, biochemical, TR-FRET, uHTS | Ubiquitin-conjugating enzyme E2 N (Homo sapiens), P61088 | inhibition, % at 20 µM | 330,000 compounds, 0.47% hits; in the data active means inhibition above about 45%, passing the limit was not always enough
# Target sequence (P61088 whole entry, looked up): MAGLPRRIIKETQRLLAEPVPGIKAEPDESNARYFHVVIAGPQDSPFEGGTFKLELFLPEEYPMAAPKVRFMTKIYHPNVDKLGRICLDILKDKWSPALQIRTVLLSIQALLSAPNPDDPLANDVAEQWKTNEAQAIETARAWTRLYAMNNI
# MEKK2mut PB1 HTS: MEK5 binding signal on mutant MEKK2 PB1, primary screen, biochemical, multiplex bead flow cytometry, Alexa488-MEK5; Alexa488-MEK5 binding to MEKK2 mutant; percent response, % at 10 µM; 290,000 compounds, 0.35% hits; in the data active means percent response above about 24%, passing the limit was not always enough
# Apaf1 inhib: inhibitors of human Apaf-1 apoptosome, primary screen, biochemical, DEVD-Rh110 fluorescence, uHTS | Apoptotic protease-activating factor 1 (Homo sapiens), O14727 | reconstituted apoptosome caspase-3 activity | inhibition, % at 20 µM | 330,000 compounds, 0.71% hits; active means inhibition of at least 40% at 20 µM;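 further: plate controls were DMSO wells for no effect and DEVD-CHO caspase inhibitor wells for full effect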
#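 Medium: Hepes buffer, pH 7.5 / System: biochemical Apaf-1 apoptosome reconstitution / Measured by: Rh110 fluorescence, excitation 480 nm, emission 540 nm / Times: compound with Apaf-1, dATP, procaspase-3 30 min, then 50 min reaction, room temperature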
# An asterisk follows results filed as active; i = inactive; ? = inconclusive; / = no result shown; [ ] = dose if it differs, or a comment. An excerpt weighted towards active compounds, which were near 3% of everything screened.
SMILES,MEKK3 PB1 HTS,MEKK2wt PB1 HTS,UCH37 DUB inh,UBC13 inh,MEKK2mut PB1 HTS,Apaf1 inhib
COc1ccc(C=NNC(=O)Cc2ccc(Cl)cc2)cc1OC,/,/,34.8*,/,/,/
CCCOc1cccc(C(=O)NC(=S)Nc2cccc(C(F)(F)F)c2)c1,?,?,3.6,0.5,-20.0,5.5
CCS(=O)(=O)c1ccc2c(c1)NC(=O)C(CCCl)O2 (centres undefined),100.0,105.0,5.5,-11.1,3.0,6.4
Cc1cccc2nc(-c3cccnc3)c(NCCC(C)C)n12,95.0,-11.0*,-148.3,19.6,2.0,11.5
COCCCNC(=O)CNC(=S)N(Cc1ccccc1)Cc1cccnc1,100.0,101.0,2.7,-6.3,-1.0,-2.1
O=C1CC(c2ccccc2)c2cccc(F)c21 (centres undefined),106.0,107.0,4.0,7.8,4.0,-2.4
CCCn1nc(C(=O)Nc2nnc(CC)s2)c2ccccc2c1=O,98.0,-5.0*,1.6,0.3,7.0,-9.7
CCOC(=O)c1sc(Nc2ccc(Br)cc2)nc1C,107.0,-4.0*,-5.0,24.0,5.0,14.2
C#CCOCCOCCOCCNc1nc(N2CCOCC2)nc(N2CCN(C(=O)CCCCCCCCCCNC(=O)[C@@H](CCSC)n3cc(CCO)nn3)CC2)n1,/,/,0.5,0.9,/,7.6
ONc1cccnc1-n1nc(C(F)(F)F)cc1C(F)(F)F,86.0,79.0,/,-48.7,-69.0,47.3*
O=C1N=C(N2C=CC(=C3C=CNC=C3)C=C2)/C(=C/N=NC(=O)c2ccccc2)S1,99.0,97.0,23.8*,i,-4.0,6.4
O=C(Nc1ccc(F)cc1)Nc1cccnc1,100.0,98.0,2.5,/,1.0,/
O=C(c1ccccn1)N1CCN(S(=O)(=O)c2ccccc2)CC1,104.0,103.0,3.5,-10.4,1.0,-6.4
COc1ccc(CC(=O)N2N=C(C)CC2(O)c2cccnc2)cc1 (centres undefined),99.0,95.0,3.9,4.6,-1.0,2.1
CC(C)N=C1SCC(C)(C=NO)S1 (centres undefined),/,/,3.4,/,/,/
COc1cc(/C=C/c2[nH]c(=O)[nH]c(=O)c2[N+](=O)[O-])cc([N+](=O)[O-])c1O,91.0,90.0,21.0*,-113.4,-1.0,10.0
Cc1ccc2sc(N(CCCN(C)C)C(=O)CCS(=O)(=O)c3ccccc3)nc2c1C,107.0,151.0*,/,10.7,16.0,25.3
C/C(=N/OC(=O)c1ccccc1Br)c1ccc(C)cc1,99.0,99.0,/,-0.2,2.0,13.5
CCS(=O)(=O)c1nc(S(=O)(=O)c2ccc(C)cc2)c(N2CCCC(C)C2)s1 (centres undefined),110.0,108.0,6.6,-5.5,4.0,22.2
CC(C)(C)NCC(O)CON=C1c2ccccc2-c2ccccc21 (centres undefined),91.0,106.0,2.2,8.7,-6.0,-0.4
C#CCOCCOCCOCCNc1nc(N2CCN(C(=O)[C@H](CCCCN)n3cc(C(N)CO)nn3)CC2)nc(N2CCN(C(=O)[C@H](CCCCN)n3cc(C(N)COC(=O)C(F)(F)F)nn3)CC2)n1 (some centres undefined),102.0,112.0,/,76.1*,5.0,9.6
CCCCCCN(C(=O)CCCCCN1C(=O)NC(c2ccc(-c3ccccc3)cc2)C(C(=O)OCc2ccccc2)=C1C)C(C(=O)NCCCC)c1cccc(C(=O)OC)c1 (centres undefined),101.0,104.0,3.5,-27.7,3.0,79.0*
CCNc1nc(NCC)nc(NN=Cc2ccccc2)n1,/,/,2.0,/,/,/
Cc1cccc(Cn2c(=O)c3c(nc4n3CCN4Cc3ccco3)n(C)c2=O)c1,2.0*[inhibitor],2.0*[inhibitor],5.6,0.9,-16.0,7.6
COc1ccc(NC(=O)N(C)C[C@H]2Oc3ccc(NC(=O)Nc4ccc5c(c4)OCO5)cc3C(=O)N([C@H](C)CO)C[C@@H]2C)cc1,/,/,1.2,/,/,/
SMILES,MEKK3 PB1 HTS,MEKK2wt PB1 HTS,UCH37 DUB inh,UBC13 inh,MEKK2mut PB1 HTS,Apaf1 inhib
C=CCn1c(SCc2nc3c(c(=O)[nH]c(=O)n3CCCC)n2CCC)nnc1-c1ccccc1,102.0,104.0,29.4*,1.6,8.0,-2.4
C1=CC2c3ccccc3NC(c3ccncc3)C2C1 (centres undefined),87.0,78.0,6.4,-20.3,-8.0,49.4*
CCCOC(=O)c1ccc(NC(=O)c2ccccc2OC)cc1,106.0,105.0,5.9,3.5,-3.0,16.2
Cc1cccc(C(=O)Oc2ccc(C=NO)cc2)c1,/,/,3.3,/,/,/
C#CCOCCOCCOCCNc1nc(N2CCN(C(=O)CCCCCCCCCCNC(=O)[C@@H](CCSC)n3cc(CCO)nn3)CC2)nc(N2CCN(C(=O)CCCCCCCCCCNC(=O)[C@H]([C@@H](C)CC)n3cc(CCCCCN)nn3)CC2)n1,/,/,/,116.3*,/,50.9*
Fc1ccccc1-c1n[nH]c(=S)n1/N=C/c1c[nH]c2ccccc12,104.0,104.0,/,-8.3,9.0,3.3
Cc1cc(C)n(C(=O)CNC(=O)COc2ccccc2)n1,96.0,98.0,1.8,-12.0,1.0,0.3
CCOc1ccc(NCc2cccn2-c2nnc(N3CCC(C(=O)NCCCN4CCCCC4CC)CC3)s2)cc1 (centres undefined),104.0,133.0,1.2,21.9,24.0*,25.1
Cc1ccc(C(=O)NC(=S)Nc2c(C)ccc3nsnc23)cc1,99.0,98.0,2.5,-19.7,-1.0,15.1
CC(C)CNC(=O)COc1ccc(Sc2ccc(OCC(=O)NCC(C)C)cc2)cc1,103.0,102.0,-2.2,-15.9,-1.0,-5.9
CCC(CO)Oc1cc(NCc2ccc(OC)cc2)c2ncn(C(C)C)c2c1 (centres undefined),/,/,1.3,1.8,/,7.6
COc1cc([N+](=O)[O-])ccc1NC(=O)CN1CCc2cc(OC)c(OC)cc2C1,97.0,101.0,-1.5,-2.8,-1.0,44.1*
O=S(=O)(NCc1ccco1)c1ccc2c(c1)Cc1ccccc1-2,101.0,100.0,-8.2,8.7,0.0,9.4
CC(=O)NCc1ccc(S(=O)(=O)NN=Cc2ccc(N(C)C)cc2)cc1,/,/,7.3,/,/,/
CC[n+]1c(C=C2C=C(C)OC(C)=C2)sc2ccccc21,100.0,100.0,22.6*,-49.6,-2.0,7.8
CC(C)(CCO)NC(=S)NC1CC2C=CC1C2 (centres undefined),100.0,101.0,1.0,5.2,-2.0,-3.0
C#CCOCCOCCOCCNc1nc(N2CCN(C(=O)CCCCCCCCCCNC(=O)[C@H](CCCCN)n3cc(CCO)nn3)CC2)nc(N2CCN(C(=O)CCCCCCCCCCNC(=O)[C@H](CCCN=C(N)N)n3cc(C[C@@H](C)CC)nn3)CC2)n1,/,/,10.3,125.2*,/,77.7*
CCOCCCn1c(SCC(=O)Nc2ccc(C(N)=O)cc2)nc2ccccc2c1=O,97.0,89.0,2.1,5.7,-1.0,-0.6
CC(C)n1cc(CN2CCCC(C(=O)Nc3cccc(-c4cc5ccccc5[nH]4)c3)C2)cn1 (centres undefined),104.0,180.0*,/,32.4,22.0,29.3
